Converted amounts (≈) assume the structure as drawn.
Experiments:
Assay type in all cases: functional
Candida albicans [1] = test: Antifungal activity against Candida albicans assessed as total inhibition of cell growth/spore germination after 24 hrs
In short: (§1)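 Microtiter-plate cell growth inhibition, compounds tested up to 100 µg/mL, incubated at 37 °C for 24 h. Total inhibition was taken as full inhibition of growth. Tests run in triplicate and repeated once.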

Staphylococcus aureus [2] = test: Antibacterial activity against Staphylococcus aureus assessed as total inhibition of cell growth/spore germination after 24 hrs; in short: as §1
Aspergillus fumigatus [3] = test: Antifungal activity against Aspergillus fumigatus assessed as total inhibition of cell growth/spore germination after 96 hrs
In short: (§2)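 Spore germination/growth inhibition was read in microtiter plates with compounds up to 100 µg/mL. Plates were incubated in darkness at 27-28 °C: D. sorokiniana 48 h, F. culmorum 72 h, A. fumigatus 96 h. Visual scores ran from 3 (full inhibition, like sterile medium) through 1 (detectable) to 0 (like untreated spore suspension). Triplicates, repeated once.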

Aspergillus fumigatus [4] = test: Antifungal activity against Aspergillus fumigatus assessed as detectable inhibition of growth after 96 hrs; in short: as §2
Fusarium culmorum [5] = test: Antifungal activity against Fusarium culmorum assessed as total inhibition of cell growth/spore germination after 72 hrs; in short: as §2
Drechslera [6] = test: Antifungal activity against Drechslera sorokiniana assessed as total inhibition of cell growth/spore germination after 48 hrs; in short: as §2
Staphylococcus aureus [7] = test: Antibacterial activity against Staphylococcus aureus assessed as detectable inhibition of growth after 24 hrs; in short: as §1
Candida albicans [8] = test: Antifungal activity against Candida albicans assessed as detectable inhibition of growth after 24 hrs; in short: as §1
Fusarium culmorum [9] = test: Antifungal activity against Fusarium culmorum assessed as detectable inhibition of growth after 72 hrs; in short: as §2
Drechslera [10] = test: Antifungal activity against Drechslera sorokiniana assessed as detectable inhibition of growth after 48 hrs; in short: as §2
[11] = tested on: Pseudomonas savastanoi pv. savastanoi; test: Antibacterial activity against Pseudomonas savastanoi pv. savastanoi CCM 3580 assessed as detectable inhibition of growth after 24 hrs; settings: CCM 3580, 24 h
In short: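 Microtiter-plate bioassay of cell growth inhibition; compounds tested up to 100 µg/mL; plates incubated in darkness at 27-28 °C for 24 h; growth scored visually on a 0-3 scale (3 full inhibition like sterile-medium control, 1 detectable inhibition, 0 like untreated cell suspension); value is lowest concentration giving detectable inhibition; triplicate, repeated once.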

SMILES | MIC (Candida albicans [1]) [µg/mL] | MIC (Staphylococcus aureus [2]) [µg/mL] | MIC (Aspergillus fumigatus [3]) [µg/mL] | MIC (Aspergillus fumigatus [4]) [µg/mL] | MIC (Fusarium culmorum [5]) [µg/mL] | MIC (Drechslera [6]) [µg/mL] | MIC (Staphylococcus aureus [7]) [µg/mL] | MIC (Candida albicans [8]) [µg/mL] | MIC (Fusarium culmorum [9]) [µg/mL] | MIC (Drechslera [10]) [µg/mL] | MIC [11] [µg/mL]
CCCCCCc1c(O)cc(CCC)cc1O | 50 (≈ 212 µM) | 3 (≈ 12.7 µM) | 50 (≈ 212 µM) | 10 (≈ 42.3 µM) | 50 (≈ 212 µM) |  | 2 (≈ 8.46 µM) |  | 10 (≈ 42.3 µM) | 50 (≈ 212 µM) | 
CCCCc1c(O)cc(CCC)cc1O |  | 5 (≈ 24 µM) |  | 50 (≈ 240 µM) | 50 (≈ 240 µM) |  |  | 50 (≈ 240 µM) |  | 50 (≈ 240 µM) | 
C=CCOC(Cn1ccnc1)c1ccc(Cl)cc1Cl (stereo not drawn) [ENILCONAZOLE] |  |  | 5 (≈ 16.8 µM) |  | 5 (≈ 16.8 µM) | 0.1 (≈ 0.336 µM) |  |  |  |  | 
CCCCCCc1c(O)cc(CCCCC)cc1O [RESORSTATIN] |  | 7 (≈ 26.5 µM) |  | 50 (≈ 189 µM) | 50 (≈ 189 µM) |  | 6 (≈ 22.7 µM) | 50 (≈ 189 µM) |  | 50 (≈ 189 µM) | 50 (≈ 189 µM)

The next lines start with results.

MIC (Candida albicans [1]) [µg/mL] | MIC (Staphylococcus aureus [2]) [µg/mL] | MIC (Aspergillus fumigatus [3]) [µg/mL] | MIC (Aspergillus fumigatus [4]) [µg/mL] | MIC (Fusarium culmorum [5]) [µg/mL] | MIC (Drechslera [6]) [µg/mL] | MIC (Staphylococcus aureus [7]) [µg/mL] | MIC (Candida albicans [8]) [µg/mL] | MIC (Fusarium culmorum [9]) [µg/mL] | MIC (Drechslera [10]) [µg/mL] | SMILES | MIC [11] [µg/mL]
100 (≈ 359 µM) | 100 (≈ 359 µM) |  |  |  |  |  |  |  |  | CCCCCCC1=C(O)C(=O)C(CCCCC)=CC1=O | 
 | 2 (≈ 9.6 µM) | 50 (≈ 240 µM) | 10 (≈ 48 µM) | 50 (≈ 240 µM) | 50 (≈ 240 µM) | 1 (≈ 4.8 µM) | 50 (≈ 240 µM) | 10 (≈ 48 µM) |  | CCCCCCc1c(O)cc(C)cc1O | 
40 (≈ 43.3 µM) |  | 40 (≈ 43.3 µM) |  | 40 (≈ 43.3 µM) | 4 (≈ 4.33 µM) |  |  |  |  | C[C@@H]1[C@H](O)[C@@H](C)/C=C/C=C/C=C/C=C/C=C/C=C/C=C/[C@H](O[C@@H]2O[C@H](C)[C@@H](O)[C@H](N)[C@@H]2O)C[C@@H]2O[C@](O)(C[C@@H](O)C[C@@H](O)[C@H](O)CC[C@@H](O)C[C@@H](O)CC(=O)O[C@H]1C)C[C@H](O)[C@H]2C(=O)O [AMPHOTERICIN B] | 
 | 10 (≈ 17.2 µM) |  |  |  |  |  |  |  |  | CN[C@@H]1[C@H](O[C@H]2[C@H](O[C@H]3[C@H](O)[C@@H](O)[C@H](N=C(N)N)[C@@H](O)[C@@H]3N=C(N)N)O[C@@H](C)[C@]2(O)C=O)O[C@@H](CO)[C@H](O)[C@H]1O [STREPTOMYCIN] | 
